# Reference: ChEMBL document CHEMBL1275519, “In vivo pharmacodynamics of ceftobiprole against multiple bacterial pathogens in murine thigh and lung infection models” (Antimicrob Agents Chemother, 2008)
# Assays:
# [1] = T>MIC in methicillin-resistant Staphylococcus aureus 11888 infected CD1 neutropenic mouse at static dose of 22.6 mg/kg, sc administered every 6 hrs; format: functional; conditions: route subcutaneous
# Klebsiella pneumoniae = assay: Antimicrobial activity against Klebsiella pneumoniae ATCC 43816 by broth dilution method; format: functional
# Summary of the method: (§1)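 Ceftobiprole MIC determined by CLSI (NCCLS) broth microdilution.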
# [2] = AUC in CD1 neutropenic mouse with bacterial infection in thigh at 160 mg/kg, sc; format: ADME, organism-based; design: dose 160 mg/kg, route subcutaneous; conditions: plasma
# Summary of the method: (§2)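 Neutropenic thigh-infected mice (cyclophosphamide i.p. 150 mg/kg day −4, 100 mg/kg day −1) given single s.c. ceftobiprole medocaril doses; two groups of three mice per dose bled retro-orbitally at 0.5–6 h, each animal 3–4 times. Total serum drug measured by agar diffusion bioassay with E. coli NIH-J (linear 0.25–256 μg/ml). Cmax, t1/2 and AUC from one-compartment model.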
# [3] = Half life in CD1 neutropenic mouse with bacterial infection in thigh at 40 mg/kg, sc; format: ADME, organism-based; design: dose 40 mg/kg, route subcutaneous; conditions: in vivo; summary of the method: as §2
# [4] = T>MIC in Enterobacter cloacae 4567 infected CD1 neutropenic mouse at static dose of 3.28 mg/kg, sc administered every 3 hrs; format: functional; conditions: route subcutaneous
# Summary of the method: (§3)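 Neutropenic mice (cyclophosphamide i.p. 150 and 100 mg/kg, 4 and 1 days pre-infection) given 0.1 ml thigh inoculum (1:10 dilution of 10^8 CFU/ml), then treated from 2 h post-infection for 24 h with s.c. ceftobiprole medocaril (0.010–160 mg/kg) at varied intervals. Thigh CFU plated from homogenates. Static dose came from a sigmoid Hill model, and T>MIC was estimated from mouse PK and MIC.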
# [5] = T>MIC in Enterobacter cloacae 2249 infected CD1 neutropenic mouse at 2-log kill dose of 155 mg/kg, sc administered every 3 hrs; format: functional; conditions: route subcutaneous
# [6] = T>MIC in Streptococcus pneumoniae CDC-145 infected CD1 neutropenic mouse at 2-log kill dose of 3.27 mg/kg, sc administered every 6 hrs; format: functional; conditions: route subcutaneous
# [7] = T>MIC in Pseudomonas aeruginosa ATCC 27853 infected CD1 neutropenic mouse at 2-log kill dose of 110 mg/kg, sc administered every 3 hrs; format: functional; conditions: route subcutaneous
# [8] = T>MIC in methicillin-resistant Staphylococcus aureus 12248 infected CD1 neutropenic mouse at static dose of 29.2 mg/kg, sc administered every 6 hrs; format: functional; conditions: route subcutaneous
# Streptococcus pneumoniae = assay: Antimicrobial activity against Streptococcus pneumoniae CDC 673 by broth dilution method; format: functional
# Summary of the method: (§4)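 Ceftobiprole MIC by broth microdilution per Clinical and Laboratory Standards Institute (formerly NCCLS) methods, using ceftobiprole standard powder.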
# [9] = T>MIC in Staphylococcus aureus ATCC 29213 infected CD1 neutropenic mouse at static dose of 3.78 mg/kg, sc administered every 6 hrs; format: functional; conditions: route subcutaneous; summary of the method: as §3
# [10] = Cmax in CD1 neutropenic mouse with bacterial infection in thigh at 10 mg/kg, sc; conditions: in vivo
# [11] = T>MIC in Streptococcus pneumoniae CDC 1293 infected CD1 neutropenic mouse at static dose of 2.72 mg/kg, sc administered every 6 hrs; format: functional; conditions: route subcutaneous; summary of the method: as §3
# [12] = T>MIC in Streptococcus pneumoniae ATCC 10813 infected CD1 neutropenic mouse at 2-log kill dose of 0.552 mg/kg, sc administered every 6 hrs; format: functional; conditions: route subcutaneous
# [13] = T>MIC in Escherichia coli ATCC 25922 infected CD1 neutropenic mouse at 2-log kill dose of 42.4 mg/kg, sc administered every 6 hrs; format: functional; conditions: route subcutaneous
# [14] = AUC in CD1 neutropenic mouse with bacterial infection in thigh at 40 mg/kg, sc; format: ADME, organism-based; design: dose 40 mg/kg, route subcutaneous; conditions: plasma; summary of the method: as §2
# [15] = Cmax in CD1 neutropenic mouse with bacterial infection in thigh at 160 mg/kg, sc; format: ADME, organism-based; design: dose 160 mg/kg, route subcutaneous; conditions: in vivo; summary of the method: as §2
# Staphylococcus aureus [16] = assay: Antimicrobial activity against methicillin-resistant Staphylococcus aureus WIS-1 by broth dilution method; format: functional; summary of the method: as §4
# [17] = T>MIC in Escherichia coli ATCC 25922 infected CD1 neutropenic mouse at static dose of 8.25 mg/kg, sc administered every 6 hrs; format: functional; conditions: route subcutaneous; summary of the method: as §3
# Enterobacter cloacae [18] = assay: Antimicrobial activity against Enterobacter cloacae 4567 by broth dilution method; format: functional; summary of the method: as §1
# Staphylococcus aureus [19] = assay: Antimicrobial activity against methicillin-resistant Staphylococcus aureus 12248 by broth dilution method; format: functional; summary of the method: as §4
# [20] = T>MIC in Klebsiella pneumoniae infected CD1 neutropenic mouse at 2-log kill dose of 43.8 mg/kg, sc administered every 6 hrs; format: functional; conditions: route subcutaneous
# Escherichia coli = assay: Antimicrobial activity against Escherichia coli ATCC 25922 by broth dilution method; format: functional; summary of the method: as §1
# [21] = T>MIC in Streptococcus pneumoniae CDC 673 infected CD1 neutropenic mouse at static dose of 6.68 mg/kg, sc administered every 6 hrs; format: functional; conditions: route subcutaneous; summary of the method: as §3
# Staphylococcus aureus [22] = assay: Antimicrobial activity against Staphylococcus aureus ATCC 33591 by broth dilution method; format: functional; summary of the method: as §4
# [23] = T>MIC in Staphylococcus aureus ATCC 33591 infected CD1 neutropenic mouse at 2-log kill dose of 15.3 mg/kg, sc administered every 6 hrs; format: functional; conditions: route subcutaneous
# [24] = T>MIC in methicillin-resistant Staphylococcus aureus 22115 infected CD1 neutropenic mouse at static dose of 16.9 mg/kg, sc administered every 6 hrs; format: functional; conditions: route subcutaneous
# [25] = T>MIC in Streptococcus pneumoniae CDC 1329 infected CD1 neutropenic mouse at 2-log kill dose of 5.51 mg/kg, sc administered every 6 hrs; format: functional; conditions: route subcutaneous
# [26] = Cmax in CD1 neutropenic mouse with bacterial infection in thigh at 40 mg/kg, sc; format: ADME, organism-based; design: dose 40 mg/kg, route subcutaneous; conditions: in vivo; summary of the method: as §2
# [27] = T>MIC in Staphylococcus aureus ATCC 33591 infected CD1 neutropenic mouse at static dose of 7.91 mg/kg, sc administered every 6 hrs; format: functional; conditions: route subcutaneous; summary of the method: as §3
# [28] = T>MIC in Staphylococcus aureus ATCC 29213 infected CD1 neutropenic mouse at 2-log kill dose of 15.4 mg/kg, sc administered every 6 hrs; format: functional; conditions: route subcutaneous
# Enterobacter cloacae [29] = assay: Antimicrobial activity against Enterobacter cloacae 2249 by broth dilution method; format: functional; summary of the method: as §1
# Staphylococcus aureus [30] = assay: Antimicrobial activity against methicillin-resistant Staphylococcus aureus 22115 by broth dilution method; format: functional; summary of the method: as §4
smiles,measurement,setting,value
Nc1nc(/C(=N/O)C(=O)N[C@@H]2C(=O)N3C(C(=O)O)=C(/C=C4\CCN([C@@H]5CCNC5)C4=O)CS[C@H]23)ns1 [CEFTOBIPROLE],fT>MIC,[1],22.5%
same,MIC,Klebsiella pneumoniae,0.06 µg/mL
same,AUC,[2],213 µg·h/mL
same,half-life,[3],19.8 min
same,fT>MIC,[4],35.6%
same,fT>MIC,[5],100%
same,fT>MIC,[6],23%
same,fT>MIC,[7],98.8%
same,fT>MIC,[8],24.5%
same,MIC,Streptococcus pneumoniae,1 µg/mL
same,fT>MIC,[9],18.9%
same,Cmax,[10],10800 ng/mL
same,fT>MIC,[11],16.3%
same,fT>MIC,[12],24.8%
same,fT>MIC,[13],57.8%
same,AUC,[14],27.8 µg·h/mL
same,Cmax,[15],144000 ng/mL
same,MIC,Staphylococcus aureus [16],1 µg/mL
same,fT>MIC,[17],41.9%
same,MIC,Enterobacter cloacae [18],0.5 µg/mL
same,MIC,Staphylococcus aureus [19],2 µg/mL
same,fT>MIC,[20],59.2%
same,MIC,Escherichia coli,0.06 µg/mL
same,fT>MIC,[21],18.5%
same,MIC,Staphylococcus aureus [22],1 µg/mL
same,fT>MIC,[23],24.4%
same,fT>MIC,[24],25.4%
same,fT>MIC,[25],27%
same,Cmax,[26],31200 ng/mL
same,fT>MIC,[27],19.1%
same,fT>MIC,[28],29.9%
same,MIC,Enterobacter cloacae [29],2 µg/mL
same,MIC,Staphylococcus aureus [30],1 µg/mL
